Reference: ChEMBL document CHEMBL1124486, “Antimalarial activity of new water-soluble dihydroartemisinin derivatives. 2. Stereospecificity of the ether side chain” (J Med Chem, 1989)
Converted amounts (≈) assume the structure as drawn.

Tests used:
Plasmodium berghei [1] = assay: Increased mean survival time (>12-14 days) in P berghei infected mice (Mus musculus) after 3 days at 80 mg/kg; active in 3 of 5; format: functional
Plasmodium berghei [2] = assay: Cures in Plasmodium berghei infected mice (Mus musculus) after 3 days at 20 mg/kg; cured 0 of 5; format: functional
Plasmodium berghei [3] = assay: Cures in Plasmodium berghei infected mice (Mus musculus) after 3 days at 320 mg/kg; cured 5 of 5; format: functional
Plasmodium berghei [4] = assay: Cures in Plasmodium berghei infected mice (Mus musculus) after 3 days at 80 mg/kg; cured 1 of 5; format: functional
Plasmodium berghei [5] = assay: Increased mean survival time (>12-14 days) in Plasmodium berghei infected mice (Mus musculus) after 3days at 20 mg/kg; active in 2 of 5; format: functional
Plasmodium falciparum [6] = assay: In vitro antimalarial activity against Plasmodium falciparum W-2 Indochina; format: functional, organism-based
Method in brief: (§1)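 [³H]hypoxanthine uptake assay. Compound was dissolved in DMSO and 70% ethanol, diluted in RPMI 1640 with 10% human plasma, then tested over (1.56-100) × 10⁻⁹ M. Parasites (0.5% parasitemia, 1% hematocrit) were incubated 24 h with compound, then [³H]hypoxanthine was added and incubation continued 18 h. Cells were harvested and counted by scintillation. IC50 came from nonlinear regression of concentration-response data.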

Plasmodium falciparum [7] = assay: In vitro antimalarial activity against Plasmodium falciparum D6 (Sierra Leone); format: functional, organism-based; method in brief: as §1
Plasmodium berghei [8] = assay: Increased mean survival time (>12-14 days) in P berghei infected mice (Mus musculus) after 3 days at 80 mg/kg; active in 5 of 5; format: functional
Plasmodium berghei [9] = assay: Cures in Plasmodium berghei infected mice (Mus musculus) after 3 days at 320 mg/kg; cured 3 of 5; format: functional
Plasmodium berghei [10] = assay: Cures in Plasmodium berghei infected mice (Mus musculus) after 3 days at 80 mg/kg; cured 0 of 5; format: functional
Plasmodium berghei [11] = assay: Increased mean survival time (>12-14 days) in Plasmodium berghei infected mice (Mus musculus) after 3 days at 80 mg/kg; active in 1 of 5; format: functional
Plasmodium berghei [12] = assay: Cures in Plasmodium berghei infected mice (Mus musculus) after 3 days at 640 mg/kg; cured 4 of 5; format: functional
Plasmodium berghei [13] = assay: Cures in Plasmodium berghei infected mice (Mus musculus) after 3 days at 80 mg/kg; […]; format: functional
Plasmodium berghei [14] = assay: Increase in mean survival time (>12-14 days) in Plasmodium berghei infected mice (Mus musculus) after 3 days at 80 mg/kg; active in 1 of 5; format: functional
Plasmodium berghei [15] = assay: Cures in Plasmodium berghei infected mice (Mus musculus) after 3 days at 160 mg/kg; cured 1 of 5; format: functional
Plasmodium berghei [16] = assay: Cures in Plasmodium berghei infected mice (Mus musculus) after 3 days at 80 mg/kg; cured 2 of 5; format: functional
Plasmodium berghei [17] = assay: Cures in Plasmodium berghei infected mice (Mus musculus) after 3 days at 20 mg/kg; cured 1 of 5; format: functional
Plasmodium berghei [18] = assay: Increased mean survival time (>12-14 days) in Plasmodium berghei infected mice (Mus musculus) after 3 days at 20 mg/kg; active in 4 of /5; format: functional
Plasmodium berghei [19] = assay: Cures in Plasmodium berghei infected mice (Mus musculus) after 3 days at 160 mg/kg; cured 5 of 5; format: functional
Plasmodium berghei [20] = assay: Cures in Plasmodium berghei infected mice (Mus musculus) after 3 days at 640 mg/kg; cured 5 of 5; format: functional

**Q.** How did the “No. of mice survived” value (Plasmodium berghei [1]) turn out when `COC(=O)[C@H](C)CO[C@H]1O[C@@H]2O[C@@]3(C)CC[C@H]4[C@H](C)CC[C@@H]([C@H]1C)[C@@]24OO3` was run?
**A.** Its value is 3.

**Q.** What about the “No. of mice cured” value (Plasmodium berghei [2]) of the same compound?
**A.** Its value is 0.

**Q.** What about the “No. of mice cured” value (Plasmodium berghei [3]) of the same compound?
**A.** The value was 5.

**Q.** And the “No. of mice cured” value (Plasmodium berghei [4])?
**A.** Its value is 1.

**Q.** What about the “No. of mice survived” value (Plasmodium berghei [5]) of the same compound?
**A.** The value was 2.

**Q.** And the IC50 (Plasmodium falciparum [6])?
**A.** The IC50 was 0.057 ng/mL (≈ 0.148 nM).

**Q.** And the IC50 (Plasmodium falciparum [7])?
**A.** The IC50 was 2.15 ng/mL (≈ 5.59 nM).

**Q.** How did the IC50 (Plasmodium falciparum [6]) turn out when `C[C@H]1[C@@H](O[C@@H](C)CC(=O)O)O[C@@H]2O[C@@]3(C)CC[C@H]4[C@H](C)CC[C@@H]1[C@@]24OO3` was run?
**A.** Its IC50 is 7.43 ng/mL (≈ 20.1 nM).

**Q.** What about the IC50 (Plasmodium falciparum [7]) of the same compound?
**A.** The IC50 was 15 ng/mL (≈ 40.6 nM).

**Q.** `C[C@H]1[C@@H](OC[C@@H](C)C(=O)O)O[C@@H]2O[C@@]3(C)CC[C@H]4[C@H](C)CC[C@@H]1[C@@]24OO3` was tested. Which IC50 (Plasmodium falciparum [6]) did it give?
**A.** Its IC50 is 5.32 ng/mL (≈ 14.4 nM).

**Q.** And the IC50 (Plasmodium falciparum [7])?
**A.** The IC50 was 22.2 ng/mL (≈ 60 nM).

**Q.** How did the IC50 (Plasmodium falciparum [6]) turn out when `C[C@H]1[C@@H](O[C@H](C)CC(=O)O)O[C@@H]2O[C@@]3(C)CC[C@H]4[C@H](C)CC[C@@H]1[C@@]24OO3` was run?
**A.** Its IC50 is 4.42 ng/mL (≈ 11.9 nM).

**Q.** And the IC50 (Plasmodium falciparum [7])?
**A.** Its IC50 is 36.5 ng/mL (≈ 98.4 nM).

**Q.** For `C[C@H]1[C@@H](OC[C@H](C)C(=O)O)O[C@@H]2O[C@@]3(C)CC[C@H]4[C@H](C)CC[C@@H]1[C@@]24OO3`, which IC50 (Plasmodium falciparum [6]) is on record?
**A.** The IC50 was 8.33 ng/mL (≈ 22.5 nM).

**Q.** What about the IC50 (Plasmodium falciparum [7]) of the same compound?
**A.** The IC50 was 28.7 ng/mL (≈ 77.5 nM).

**Q.** Which IC50 (Plasmodium falciparum [6]) does the source give for `C=C[C@H]1CN2CC[C@H]1C[C@H]2[C@H](O)c1ccnc2ccc(OC)cc12` [QUININE] here?
**A.** Its IC50 is 59 ng/mL (≈ 182 nM).

**Q.** And the IC50 (Plasmodium falciparum [7])?
**A.** The IC50 was 3.61 ng/mL (≈ 11.1 nM).

**Q.** `COC(=O)[C@@H](C)CO[C@H]1O[C@@H]2O[C@@]3(C)CC[C@H]4[C@H](C)CC[C@@H]([C@H]1C)[C@@]24OO3` was tested. Which IC50 (Plasmodium falciparum [6]) did it give?
**A.** The IC50 was 0.015 ng/mL (≈ 0.039 nM).

**Q.** What about the IC50 (Plasmodium falciparum [7]) of the same compound?
**A.** The IC50 was 0.36 ng/mL (≈ 0.936 nM).

**Q.** With `C[C@H]1[C@@H](OCC23CC4CC(CC(C4)C2)C3)O[C@@H]2O[C@@]3(C)CC[C@H]4[C@H](C)CC[C@@H]1[C@@]24OO3` as the compound, how does the “No. of mice survived” value (Plasmodium berghei [8]) read?
**A.** The value was 5.

**Q.** And the “No. of mice cured” value (Plasmodium berghei [2])?
**A.** The value was 0.

**Q.** And the “No. of mice cured” value (Plasmodium berghei [9])?
**A.** Its value is 3.

**Q.** What about the “No. of mice cured” value (Plasmodium berghei [10]) of the same compound?
**A.** The value was 0.

**Q.** What about the IC50 (Plasmodium falciparum [6]) of the same compound?
**A.** The IC50 was 2.11 ng/mL (≈ 4.88 nM).

**Q.** And the IC50 (Plasmodium falciparum [7])?
**A.** The IC50 was 2.7 ng/mL (≈ 6.24 nM).

**Q.** What does the source list for `CC1=CO[C@@H]2O[C@]3(C)CC[C@H]4[C@H](C)CC[C@@H]1[C@@]24OO3` [ANHYDRODIHYDROARTEMISININ]?
**A.** No. of mice survived (Plasmodium berghei [11]): 1; No. of mice cured (Plasmodium berghei [12]): 4; No. of mice survived (Plasmodium berghei [13]): 2; No. of mice survived (Plasmodium berghei [14]): 1; No. of mice cured (Plasmodium berghei [15]): 1; IC50 (Plasmodium falciparum [6]): 0.43 ng/mL (≈ 1.61 nM); IC50 (Plasmodium falciparum [7]): 0.83 ng/mL (≈ 3.12 nM); No. of mice cured (Plasmodium berghei [16]): 2

**Q.** Which “No. of mice cured” value (Plasmodium berghei [17]) does the source give for `COC(=O)C[C@H](C)O[C@H]1O[C@@H]2O[C@@]3(C)CC[C@H]4[C@H](C)CC[C@@H]([C@H]1C)[C@@]24OO3` here?
**A.** Its value is 1.

**Q.** And the “No. of mice cured” value (Plasmodium berghei [3])?
**A.** Its value is 5.

**Q.** What about the “No. of mice cured” value (Plasmodium berghei [13]) of the same compound?
**A.** The value was 5.

**Q.** And the “No. of mice survived” value (Plasmodium berghei [18])?
**A.** The value was 4.

**Q.** What about the IC50 (Plasmodium falciparum [6]) of the same compound?
**A.** The IC50 was 0.48 ng/mL (≈ 1.25 nM).

**Q.** What about the IC50 (Plasmodium falciparum [7]) of the same compound?
**A.** Its IC50 is 1.91 ng/mL (≈ 4.97 nM).

**Q.** Which results are given for `COC(=O)C[C@@H](C)O[C@H]1O[C@@H]2O[C@@]3(C)CC[C@H]4[C@H](C)CC[C@@H]([C@H]1C)[C@@]24OO3`?
**A.** IC50 (Plasmodium falciparum [6]): 0.071 ng/mL (≈ 0.185 nM); IC50 (Plasmodium falciparum [7]): 0.44 ng/mL (≈ 1.14 nM)

**Q.** Which results are given for `C[C@@H]1CC[C@H]2[C@@H](C)C(=O)O[C@@H]3O[C@@]4(C)CC[C@@H]1[C@]32OO4` [ARTEMISININ]?
**A.** No. of mice survived (Plasmodium berghei [1]): 3; No. of mice cured (Plasmodium berghei [19]): 5; No. of mice cured (Plasmodium berghei [2]): 0; No. of mice cured (Plasmodium berghei [20]): 5; No. of mice survived (Plasmodium berghei [5]): 2; IC50 (Plasmodium falciparum [6]): 2.6 ng/mL (≈ 9.21 nM); IC50 (Plasmodium falciparum [7]): 2.35 ng/mL (≈ 8.32 nM); No. of mice cured (Plasmodium berghei [16]): 2
